Experimental data pooled from the literature.
Target: Death-associated protein kinase 1 (DAPK1, Homo sapiens, UniProt P53355)

| Compound | assay | conditions | remaining binding |
| --- | --- | --- | --- |
| C[C@@H](c1ccc(-n2cnc3c(N)ncnc32)cc1)N1CCc2nn(C)c(Cc3ccccc3)c2C1=O | binding, competition with immobilised ligand | 0.1 µM | 95% |
| NS(=O)(=O)c1cc(NC(=O)C2(c3ccccc3Cl)CC2)ccc1Oc1cccc(Cl)c1 | cell-free assay, competition with immobilised ligand | 1 µM | 98% |
| CN(C)c1ncc(F)c(-c2cnn3ncccc23)n1 | binding | 1 µM | 100% |
| C[C@H](c1ccc(F)cc1)N(Cc1cccc(C(=O)O)c1)C(=O)c1cnc2ccccc2c1 | cell-free assay, competition with immobilised ligand | 1 µM | 97% |
| O=C(NCCCN1CCOCC1)c1ccc(Nc2nccc(-c3cc4ccccc4s3)n2)cc1 | binding, competition with immobilised ligand | 1 µM | 18% |
| CNC(=O)[C@@H]1CC[C@@H](n2c(-c3ccc4cnccc4c3)nc3ccc(C(=O)NCc4cccc(C(N)=O)c4)cc32)C1 | binding, competition with immobilised ligand | 1 µM | 100% |
| CN(C)c1nccc(-c2cnc3ncccn23)n1 | binding | 1 µM | 92% |
| CCCOc1ccc([C@H]2[C@H](C(=O)O)[C@@H](c3ccc4c(c3)OCO4)CN2CC(=O)Nc2c(CC)cccc2CC)cc1 | cell-free assay, competition with immobilised ligand | 1 µM | 90% |
| CN(C)c1nccc(-c2cnn3ncccc23)n1 | binding | 1 µM | 100% |
| Nc1ncc2c(n1)-c1c([nH]c3ccc(C#CC4CC4)cc13)CCCC2 | binding, competition with immobilised ligand | 1 µM | 87% |
| O=C(NCC1CCOCC1)c1n[nH]cc1NC(=O)c1c(F)cccc1F | binding, competition with immobilised ligand | 1 µM | 96% |
| CC(=O)N1CCC(c2ccc(C(=O)NC3=NCCN3)cc2C(F)(F)F)CC1 | cell-free assay, competition with immobilised ligand | 1 µM | 100% |
| C[C@@H]1CCN(c2nccc(-c3cnn4ncccc34)n2)C1 | binding | 1 µM | 79% |
| FC(F)(F)c1ccc2c(c1)nc(-c1cccnc1)n2C1CC1 | cell-free assay, competition with immobilised ligand | 1 µM | 100% |
| O=C(NCCCN1CCOCC1)c1ccc(Nc2ncc(Cl)c(-c3ccc(Cl)s3)n2)cc1 | binding, competition with immobilised ligand | 1 µM | 22% |
| CC1CCCN1c1nccc(-c2cnn3ncccc23)n1 (centres unmarked) | binding | 1 µM | 99% |
| Nc1c(C(=O)NCc2ccc(C(=O)NCCCC3CCCCC3)cc2)cnn1-c1ccccc1 | cell-free assay, competition with immobilised ligand | 0.1 µM | 92% |
| COc1cnc(Nc2cccc(S(N)(=O)=O)c2)nc1N1CCN(c2ccccc2)C(=O)C1 | binding, competition with immobilised ligand | 1 µM | 95% |
| O=C(c1ccc(Nc2ncc(Cl)c(-c3ccc(Cl)s3)n2)cc1)N1CCC(N2CCCC2)CC1 | binding, competition with immobilised ligand | 1 µM | 17% |
| CCN1CCN(Cc2ccc(C(=O)Nc3ccc(C)c(Oc4ccc5c(c4)CC(=O)N5)c3)cc2C(F)(F)F)CC1 | binding, competition with immobilised ligand | 1 µM | 100% |
